Experimental data from ChEMBL document CHEMBL1157684, “2-Thienyl-4-furyl-6-aryl pyridine derivatives: synthesis, topoisomerase I and II inhibitory activity, cytotoxicity, and structure-activity relationship study” (Bioorg Med Chem, 2010).
Counter-ions that a name gives are not always drawn. Activity calls are given as the source filed them. No cut-off for these calls is given here.

Columns and labels:
[1] = target: DNA topoisomerase 2-alpha (Homo sapiens) (UniProt P11388); assay: Inhibition of human DNA topoisomerase 2alpha-mediated relaxation of supercoiled pBR322 DNA at 20 uM after 30 mins by agarose gel electrophoresis
Sequence of DNA topoisomerase 2-alpha (Homo sapiens) (P11388 whole entry): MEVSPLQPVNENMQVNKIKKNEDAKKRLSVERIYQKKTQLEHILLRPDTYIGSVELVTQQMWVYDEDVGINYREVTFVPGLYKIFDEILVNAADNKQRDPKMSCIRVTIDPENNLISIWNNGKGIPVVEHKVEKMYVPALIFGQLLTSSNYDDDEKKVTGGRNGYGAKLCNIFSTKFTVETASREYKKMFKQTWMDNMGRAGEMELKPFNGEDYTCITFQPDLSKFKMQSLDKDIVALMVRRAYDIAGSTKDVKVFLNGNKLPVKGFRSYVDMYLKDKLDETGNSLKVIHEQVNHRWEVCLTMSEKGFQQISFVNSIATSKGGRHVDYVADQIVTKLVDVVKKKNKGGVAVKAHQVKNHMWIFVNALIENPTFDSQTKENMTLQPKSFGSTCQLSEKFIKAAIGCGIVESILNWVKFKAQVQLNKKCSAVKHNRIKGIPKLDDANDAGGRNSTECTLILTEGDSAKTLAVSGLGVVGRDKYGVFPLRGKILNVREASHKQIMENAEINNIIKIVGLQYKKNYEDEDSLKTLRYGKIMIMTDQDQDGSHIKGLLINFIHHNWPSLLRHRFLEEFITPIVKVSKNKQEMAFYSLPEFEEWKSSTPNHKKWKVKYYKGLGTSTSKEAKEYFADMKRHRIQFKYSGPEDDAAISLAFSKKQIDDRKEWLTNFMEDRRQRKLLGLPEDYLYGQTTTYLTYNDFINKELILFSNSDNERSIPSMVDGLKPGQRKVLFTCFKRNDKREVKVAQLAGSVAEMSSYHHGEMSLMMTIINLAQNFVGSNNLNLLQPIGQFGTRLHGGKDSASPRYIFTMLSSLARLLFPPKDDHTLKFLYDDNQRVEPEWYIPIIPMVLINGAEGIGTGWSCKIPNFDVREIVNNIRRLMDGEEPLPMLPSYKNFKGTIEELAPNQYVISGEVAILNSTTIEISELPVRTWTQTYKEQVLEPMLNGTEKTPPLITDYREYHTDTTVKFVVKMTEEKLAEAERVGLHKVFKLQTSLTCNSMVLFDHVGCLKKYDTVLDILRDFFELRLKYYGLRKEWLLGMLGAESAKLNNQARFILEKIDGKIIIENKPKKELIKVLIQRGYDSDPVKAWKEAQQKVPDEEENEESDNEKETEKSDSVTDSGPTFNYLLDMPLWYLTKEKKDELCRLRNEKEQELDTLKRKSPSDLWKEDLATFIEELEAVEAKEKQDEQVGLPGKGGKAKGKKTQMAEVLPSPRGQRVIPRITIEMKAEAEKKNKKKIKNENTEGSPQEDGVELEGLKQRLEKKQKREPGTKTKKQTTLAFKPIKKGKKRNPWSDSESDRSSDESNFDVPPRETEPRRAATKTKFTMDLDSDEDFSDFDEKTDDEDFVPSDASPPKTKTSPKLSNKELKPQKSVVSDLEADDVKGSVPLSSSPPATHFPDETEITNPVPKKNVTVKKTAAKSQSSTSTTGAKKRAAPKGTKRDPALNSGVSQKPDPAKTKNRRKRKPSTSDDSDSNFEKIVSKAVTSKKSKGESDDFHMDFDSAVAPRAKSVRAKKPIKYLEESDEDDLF
Outline: (§1)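 Human topo IIα (1 unit) with 200 ng supercoiled pBR322, 30 min at 30 °C in 10 mM Tris–HCl pH 7.9, 50 mM NaCl, 50 mM KCl, 5 mM MgCl2, 1 mM EDTA, 1 mM ATP plus BSA. Products run on 1% agarose in TAE at 25 V for 4 h, ethidium-stained, supercoiled DNA quantified under UV.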

MCF7 = assay: Cytotoxicity against human MCF7 cells after 4 days by ELISA reader assay; format: functional, cell-based; conditions: MCF7, 96 h
Outline: (§2)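 Cells grown per supplier, seeded at 2–4 × 10⁴ per well, left overnight in medium with 10% FBS at 37 °C under 5% CO₂, then exposed to compounds. WST (cell counting kit-8) reagent added for a further 4 h, absorbance read at 450 nm. IC50 from four-parameter logistic fit; mean ± S.D. of three experiments, each in triplicate.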

[2] = target: T1, DNA topoisomerase 1 (Homo sapiens) (UniProt P11387); assay: Inhibition of human recombinant DNA topoisomerase 1-mediated relaxation of supercoiled pBR322 DNA at 20 uM after 30 mins by agarose gel electrophoresis
T1 sequence (whole entry): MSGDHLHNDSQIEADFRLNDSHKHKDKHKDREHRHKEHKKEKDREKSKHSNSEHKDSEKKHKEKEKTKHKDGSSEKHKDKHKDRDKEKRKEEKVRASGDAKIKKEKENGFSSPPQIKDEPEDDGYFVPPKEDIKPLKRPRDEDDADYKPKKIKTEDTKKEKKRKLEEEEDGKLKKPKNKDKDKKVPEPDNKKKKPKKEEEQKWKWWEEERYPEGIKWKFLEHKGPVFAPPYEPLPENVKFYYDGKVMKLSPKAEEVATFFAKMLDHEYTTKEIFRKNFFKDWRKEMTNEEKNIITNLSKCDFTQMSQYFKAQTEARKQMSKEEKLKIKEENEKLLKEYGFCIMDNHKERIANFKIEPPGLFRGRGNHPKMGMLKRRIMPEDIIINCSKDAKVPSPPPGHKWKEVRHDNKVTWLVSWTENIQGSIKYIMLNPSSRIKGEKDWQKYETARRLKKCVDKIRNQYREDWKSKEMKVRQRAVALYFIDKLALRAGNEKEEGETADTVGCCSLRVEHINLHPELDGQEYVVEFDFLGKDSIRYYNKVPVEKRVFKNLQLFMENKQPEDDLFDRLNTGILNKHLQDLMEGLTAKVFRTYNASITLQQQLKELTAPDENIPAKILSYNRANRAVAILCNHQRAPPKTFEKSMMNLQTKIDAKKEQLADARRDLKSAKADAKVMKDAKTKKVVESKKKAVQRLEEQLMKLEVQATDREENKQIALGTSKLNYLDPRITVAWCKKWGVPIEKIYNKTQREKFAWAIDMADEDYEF
Outline: (§3)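 Recombinant human topo I (0.4 units) with 100 ng supercoiled pBR322, 30 min at 37 °C in 10 mM Tris–HCl pH 7.9, 150 mM NaCl, 0.1% BSA, 1 mM spermidine, 5% glycerol. Compounds from 20 mM DMSO stock. Products run on 1% agarose in TAE, 15 V for 7 h, ethidium-stained, bands quantified under UV.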

HeLa = assay: Cytotoxicity against human HeLa cells after 4 days by ELISA reader assay; format: functional, cell-based; conditions: 96 h; outline: as §2
HCT-15 = assay: Cytotoxicity against human HCT15 cells after 4 days by ELISA reader assay; format: functional, cell-based; conditions: HCT-15, 96 h; outline: as §2
DU-145 = assay: Cytotoxicity against human DU145 cells after 4 days by ELISA reader assay; format: functional, cell-based; conditions: DU-145, 96 h; outline: as §2
[3] = target: T1, DNA topoisomerase 1 (Homo sapiens); assay: Inhibition of human recombinant DNA topoisomerase 1-mediated relaxation of supercoiled pBR322 DNA at 100 uM after 30 mins by agarose gel electrophoresis; outline: as §3
K562 = assay: Cytotoxicity against human K562 cells after 4 days by ELISA reader assay; format: functional, cell-based; conditions: K562, 96 h; outline: as §2
[4] = target: DNA topoisomerase 2-alpha (Homo sapiens) (UniProt P11388); assay: Inhibition of human DNA topoisomerase 2alpha-mediated relaxation of supercoiled pBR322 DNA at 100 uM after 30 mins by agarose gel electrophoresis; outline: as §1

| inhibition [1] [%] | inhibition [2] | inhibition [3] [%] | inhibition [4] [%] | Structure (SMILES) | IC50 (MCF7) [µM] | IC50 (HeLa) [µM] | IC50 (HCT-15) [µM] | IC50 (DU-145) [µM] | IC50 (K562) [µM] |
| --- | --- | --- | --- | --- | --- | --- | --- | --- | --- |
| 38.9 | inactive | 3.1 | 49.6 | Clc1ccc(-c2cc(-c3ccoc3)cc(-c3ccccn3)n2)s1 | 3.36 | 21.6 | 1.27 | 20.5 | 20 |
| 37.6 | inactive | 0 | 49.5 | Clc1ccc(-c2cc(-c3ccoc3)cc(-c3ccccc3Cl)n2)s1 | 7.36 | 19 | 1.1 | 16.4 | 15.8 |
| 56.9 | inactive | 2.3 | 62.7 | Clc1ccc(-c2cc(-c3ccoc3)cc(-c3ccc(Cl)s3)n2)cc1 | 2.6 | 16.5 | 0.64 | 29.5 | 19.6 |
| 17.8 | inactive | 1 | 56.3 | Cc1ccsc1-c1cc(-c2ccco2)cc(-c2ccc(Cl)cc2)n1 | 0.89 | 24.5 | 0.71 | 26.7 | 20.7 |
| 30.7 | inactive | 7.8 | 61.1 | Cc1ccsc1-c1cc(-c2ccc(Cl)o2)cc(-c2ccco2)n1 | 5.57 | 22.2 | 26.3 | 27.3 | 10.6 |
| 25.5 | inactive | 21.4 | 57.2 | Cc1ccsc1-c1cc(-c2ccc(Cl)o2)cc(-c2cccnc2)n1 | 5.81 | > 50 | > 50 | 30.8 | 12.3 |
| 50.6 | inactive | 2.1 | 54 | Clc1cccc(-c2cc(-c3ccoc3)cc(-c3ccc(Cl)s3)n2)c1 | 2.92 | 23.7 | 0.95 | 23 | 22.1 |
| 54 | inactive | 13.2 | 60.5 | Cc1ccc(-c2cc(-c3ccoc3)cc(-c3ccc(Cl)s3)n2)o1 | 1.9 | 26.5 | 0.79 | 33.4 | 12.7 |
| – | – | – | – | CC[C@@]1(O)C(=O)OCc2c1cc1n(c2=O)Cc2cc3ccccc3nc2-1 [CAMPTOTHECIN] | 0.06 | – | 0.76 | 0.66 | – |
| 48.6 | inactive | 9.6 | 49.1 | Clc1ccc(-c2cc(-c3ccoc3)cc(-c3ccco3)n2)s1 | 4.74 | 22.7 | 1.28 | 17.2 | 16.2 |
| 3.5 | inactive | 2 | 33.2 | Cc1ccsc1-c1cc(-c2ccco2)cc(-c2ccccc2Cl)n1 | 14.2 | 24 | 0.54 | 29.9 | 25.4 |
| – | – | – | – | COc1cccc2c1C(=O)c1c(O)c3c(c(O)c1C2=O)C[C@@](O)(C(=O)CO)C[C@@H]3O[C@H]1C[C@H](N)[C@H](O)[C@H](C)O1 [DOXORUBICIN HYDROCHLORIDE] | – | – | 2.12 | 1.5 | 2.5 |
| 28.9 | – | – | – | COc1cc([C@@H]2c3cc4c(cc3[C@@H](O[C@@H]3O[C@@H]5CO[C@@H](C)O[C@H]5[C@H](O)[C@H]3O)[C@H]3COC(=O)[C@H]23)OCO4)cc(OC)c1O [ETOPOSIDE] | 1.89 | 1.29 | 1.09 | 1.3 | 2.41 |
| 39.9 | inactive | 23.1 | 53.8 | Clc1ccc(-c2cc(-c3ccco3)nc(-c3ccc(Cl)s3)c2)o1 | 16.9 | > 50 | > 50 | 27.7 | 22.5 |
| 40.9 | inactive | 2 | 60.8 | Clc1ccc(-c2cc(-c3ccoc3)cc(-c3cccnc3)n2)s1 | 3.48 | 20 | 0.72 | 18.5 | 18.7 |
| 41.1 | inactive | 14.2 | 58.6 | Cc1ccc(-c2cc(-c3ccc(Cl)o3)cc(-c3ccc(Cl)s3)n2)cc1 | 3.04 | > 50 | > 50 | > 50 | 21.4 |
| 35.7 | inactive | 5.9 | 51.5 | Cc1ccsc1-c1cc(-c2ccc(Cl)o2)cc(-c2cccc(Cl)c2)n1 | 18.8 | 24.8 | 26.4 | 20.5 | 13.4 |
| 37.6 | inactive | 2.6 | 50.2 | Cc1cccc(-c2cc(-c3ccoc3)cc(-c3ccc(Cl)s3)n2)c1 | 3.99 | 23.6 | 0.88 | 20.3 | 13.7 |
| 53.6 | inactive | 0 | 50.3 | Cc1ccc(-c2cc(-c3ccoc3)cc(-c3ccc(Cl)s3)n2)cc1 | 5.34 | 28.7 | 1.17 | 25.3 | 17.9 |
| 40.4 | inactive | 5.1 | 59.8 | Cc1ccsc1-c1cc(-c2ccc(Cl)o2)cc(-c2ccc(Cl)cc2)n1 | 15.3 | 29.3 | 30.3 | 21.9 | 15.6 |
| 8.1 | 10.6% | 85.9 | 33.8 | Cc1ccsc1-c1cc(-c2ccoc2)cc(-c2ccc(Cl)cc2)n1 | 20.3 | 17.4 | 2.99 | 20.1 | 19.6 |
| 36.4 | inactive | 5.4 | 59.9 | Cc1ccsc1-c1cc(-c2ccoc2)cc(-c2ccco2)n1 | 18.2 | 30.5 | 0.64 | 30.4 | 23.3 |
| 42.7 | inactive | 2.2 | 59.8 | Clc1ccc(-c2cc(-c3ccc(Cl)o3)cc(-c3ccc(Cl)s3)n2)cc1 | 12.6 | 25.1 | 25.3 | 23 | 19.3 |
| 49.2 | inactive | 4.6 | 60.7 | Cc1ccccc1-c1cc(-c2ccoc2)cc(-c2ccc(Cl)s2)n1 | 1.43 | 19 | 0.99 | 18.5 | 12.3 |
| 40.7 | inactive | 13.3 | 53.8 | Clc1cccc(-c2cc(-c3ccc(Cl)o3)cc(-c3ccc(Cl)s3)n2)c1 | 15.1 | 25.2 | > 50 | 21.6 | 19.6 |
